Publication PMC10925177 (bioRxiv, 2024)

Legend:
EZH2 [1] = biological target: T1, EZH2 (Homo sapiens, UniProt Q15910); test: Radioactive methyltransferase assay, EZH2; type: biochemical; conditions: 10 μM compound
Target sequence in this assay (Q15910 whole entry): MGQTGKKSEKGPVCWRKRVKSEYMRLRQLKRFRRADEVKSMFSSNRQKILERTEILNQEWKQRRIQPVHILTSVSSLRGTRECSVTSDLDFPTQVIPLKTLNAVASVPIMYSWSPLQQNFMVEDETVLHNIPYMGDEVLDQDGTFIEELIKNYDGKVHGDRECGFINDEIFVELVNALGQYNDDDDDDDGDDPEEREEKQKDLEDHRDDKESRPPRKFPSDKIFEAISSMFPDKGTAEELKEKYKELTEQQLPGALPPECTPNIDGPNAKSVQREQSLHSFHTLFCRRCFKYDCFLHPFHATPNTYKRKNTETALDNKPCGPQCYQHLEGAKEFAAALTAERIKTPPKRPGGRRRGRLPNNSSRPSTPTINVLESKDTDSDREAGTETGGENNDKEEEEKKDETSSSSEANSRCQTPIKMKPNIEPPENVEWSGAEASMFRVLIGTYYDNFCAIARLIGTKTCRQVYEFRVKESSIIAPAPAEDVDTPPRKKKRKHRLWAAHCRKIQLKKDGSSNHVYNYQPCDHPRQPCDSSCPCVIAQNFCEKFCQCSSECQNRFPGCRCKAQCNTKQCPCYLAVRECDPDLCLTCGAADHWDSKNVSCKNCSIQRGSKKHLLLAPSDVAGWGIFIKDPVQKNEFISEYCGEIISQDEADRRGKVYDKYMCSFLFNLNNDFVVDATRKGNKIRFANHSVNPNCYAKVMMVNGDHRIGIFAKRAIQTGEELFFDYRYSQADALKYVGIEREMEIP
Target sequence in this assay (O75530 whole entry partner): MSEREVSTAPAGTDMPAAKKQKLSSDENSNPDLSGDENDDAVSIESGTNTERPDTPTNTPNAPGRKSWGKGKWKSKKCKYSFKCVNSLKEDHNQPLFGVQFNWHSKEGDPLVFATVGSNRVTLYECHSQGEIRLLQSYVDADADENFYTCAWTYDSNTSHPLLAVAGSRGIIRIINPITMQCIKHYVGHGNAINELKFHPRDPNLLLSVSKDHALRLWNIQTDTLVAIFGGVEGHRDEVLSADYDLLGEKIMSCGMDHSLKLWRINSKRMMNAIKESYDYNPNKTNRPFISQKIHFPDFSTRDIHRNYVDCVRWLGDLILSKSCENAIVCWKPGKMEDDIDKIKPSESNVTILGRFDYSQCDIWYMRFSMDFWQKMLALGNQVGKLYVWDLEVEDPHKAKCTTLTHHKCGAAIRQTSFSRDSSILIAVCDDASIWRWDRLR
Target sequence in this assay (Q15022 whole entry partner): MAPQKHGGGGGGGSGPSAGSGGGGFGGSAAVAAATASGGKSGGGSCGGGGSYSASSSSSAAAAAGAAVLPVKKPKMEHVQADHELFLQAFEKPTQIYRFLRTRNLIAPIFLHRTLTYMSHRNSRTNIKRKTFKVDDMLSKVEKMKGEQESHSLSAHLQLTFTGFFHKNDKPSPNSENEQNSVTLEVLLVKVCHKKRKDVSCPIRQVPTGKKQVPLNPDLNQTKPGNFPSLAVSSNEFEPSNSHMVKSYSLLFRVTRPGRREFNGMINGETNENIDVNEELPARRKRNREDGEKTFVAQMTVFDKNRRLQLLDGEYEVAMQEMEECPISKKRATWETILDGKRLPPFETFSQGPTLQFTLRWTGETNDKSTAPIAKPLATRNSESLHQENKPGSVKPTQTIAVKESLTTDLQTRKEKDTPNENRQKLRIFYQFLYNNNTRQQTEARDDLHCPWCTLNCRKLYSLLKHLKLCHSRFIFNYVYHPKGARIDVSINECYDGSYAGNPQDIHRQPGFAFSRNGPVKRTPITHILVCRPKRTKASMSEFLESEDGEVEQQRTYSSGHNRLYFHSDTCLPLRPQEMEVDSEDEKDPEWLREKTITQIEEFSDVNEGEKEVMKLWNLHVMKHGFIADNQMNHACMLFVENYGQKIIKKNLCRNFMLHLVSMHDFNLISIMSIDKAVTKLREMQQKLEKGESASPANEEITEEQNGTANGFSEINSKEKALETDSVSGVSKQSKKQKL
Target sequence in this assay (Q09028 whole entry partner): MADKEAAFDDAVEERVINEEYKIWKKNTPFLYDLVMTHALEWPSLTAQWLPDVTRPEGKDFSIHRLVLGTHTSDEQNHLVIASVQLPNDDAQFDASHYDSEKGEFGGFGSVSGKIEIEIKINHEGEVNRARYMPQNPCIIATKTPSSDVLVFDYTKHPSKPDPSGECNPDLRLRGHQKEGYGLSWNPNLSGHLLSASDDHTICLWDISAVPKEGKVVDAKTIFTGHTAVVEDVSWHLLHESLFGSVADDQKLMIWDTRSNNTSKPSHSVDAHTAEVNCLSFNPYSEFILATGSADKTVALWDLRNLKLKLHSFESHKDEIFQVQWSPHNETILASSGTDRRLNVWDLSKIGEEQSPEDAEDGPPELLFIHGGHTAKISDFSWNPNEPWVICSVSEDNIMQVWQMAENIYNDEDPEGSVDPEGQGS
Target sequence in this assay (Q6ZN18 whole entry partner): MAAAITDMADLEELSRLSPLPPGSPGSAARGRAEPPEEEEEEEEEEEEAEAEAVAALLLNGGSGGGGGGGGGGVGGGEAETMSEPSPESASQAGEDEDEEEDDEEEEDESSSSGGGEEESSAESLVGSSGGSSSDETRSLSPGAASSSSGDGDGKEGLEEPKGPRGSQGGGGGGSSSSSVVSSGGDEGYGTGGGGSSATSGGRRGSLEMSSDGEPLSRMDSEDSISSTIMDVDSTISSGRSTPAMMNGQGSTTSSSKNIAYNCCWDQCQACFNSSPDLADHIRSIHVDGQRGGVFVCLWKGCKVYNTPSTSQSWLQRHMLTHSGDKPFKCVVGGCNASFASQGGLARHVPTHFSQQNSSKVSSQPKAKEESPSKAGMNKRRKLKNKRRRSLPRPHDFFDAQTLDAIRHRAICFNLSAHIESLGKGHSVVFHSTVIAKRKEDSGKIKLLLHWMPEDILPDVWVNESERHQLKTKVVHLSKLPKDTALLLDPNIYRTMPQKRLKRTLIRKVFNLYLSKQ

[2] = tested on: panel of 21 protein methyltransferases; test: Selectivity panel, radioactive methyltransferase assays; type: biochemical; conditions: 10 μM compound, duplicate
Summary of the method: (§1)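 The selectivity screen covered 21 protein methyltransferases in radioisotope-based MT HotSpot methyltransferase assays run by a contract laboratory. Test compound was at 10 μM. Each assay was run in duplicate and reported as mean ± SD of the two replicates.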

[3] = Mouse PK study, single IP administration; type: in vivo; conditions: C57BL/6 mice
22Rv1 cells = test: Clonogenicity assay in 22Rv1 cells; type: cell-based; conditions: 8 days treatment, crystal violet
Summary of the method: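 22Rv1 cells were seeded at 50,000 per well in 6-well plates. They were treated continuously with the test compound at the indicated concentrations for 8 days, then stained with 0.5% crystal violet. Three independent biological experiments were run.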

EZH2 [4] = biological target: T1, EZH2; test: Western blot of EZH2 protein level in 22Rv1 cells; type: cell-based; conditions: indicated concentration, 24 h, WB
Target sequence in this assay (Q15910 whole entry): as the sequence (Q15910 whole entry) above

G9a mRNA = test: RT-qPCR of G9a mRNA in H1299 cells; type: cell-based; conditions: 3 μM, 24 h, normalized to DMSO
Summary of the method: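 H1299 cells were treated with DMSO or test compound at 3 μM for 24 h. Total RNA was extracted and reverse-transcribed to cDNA. qPCR used gene-specific primers for G9a and GLP, and a GAPDH primer set was included.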

GLP = biological target: T2, GLP (Homo sapiens, UniProt Q9H9B1); test: GLP radioactive methyltransferase assay; type: biochemical; conditions: indicated concentrations, duplicate (Figure 4C)
T2 sequence (Q9H9B1 1-1298): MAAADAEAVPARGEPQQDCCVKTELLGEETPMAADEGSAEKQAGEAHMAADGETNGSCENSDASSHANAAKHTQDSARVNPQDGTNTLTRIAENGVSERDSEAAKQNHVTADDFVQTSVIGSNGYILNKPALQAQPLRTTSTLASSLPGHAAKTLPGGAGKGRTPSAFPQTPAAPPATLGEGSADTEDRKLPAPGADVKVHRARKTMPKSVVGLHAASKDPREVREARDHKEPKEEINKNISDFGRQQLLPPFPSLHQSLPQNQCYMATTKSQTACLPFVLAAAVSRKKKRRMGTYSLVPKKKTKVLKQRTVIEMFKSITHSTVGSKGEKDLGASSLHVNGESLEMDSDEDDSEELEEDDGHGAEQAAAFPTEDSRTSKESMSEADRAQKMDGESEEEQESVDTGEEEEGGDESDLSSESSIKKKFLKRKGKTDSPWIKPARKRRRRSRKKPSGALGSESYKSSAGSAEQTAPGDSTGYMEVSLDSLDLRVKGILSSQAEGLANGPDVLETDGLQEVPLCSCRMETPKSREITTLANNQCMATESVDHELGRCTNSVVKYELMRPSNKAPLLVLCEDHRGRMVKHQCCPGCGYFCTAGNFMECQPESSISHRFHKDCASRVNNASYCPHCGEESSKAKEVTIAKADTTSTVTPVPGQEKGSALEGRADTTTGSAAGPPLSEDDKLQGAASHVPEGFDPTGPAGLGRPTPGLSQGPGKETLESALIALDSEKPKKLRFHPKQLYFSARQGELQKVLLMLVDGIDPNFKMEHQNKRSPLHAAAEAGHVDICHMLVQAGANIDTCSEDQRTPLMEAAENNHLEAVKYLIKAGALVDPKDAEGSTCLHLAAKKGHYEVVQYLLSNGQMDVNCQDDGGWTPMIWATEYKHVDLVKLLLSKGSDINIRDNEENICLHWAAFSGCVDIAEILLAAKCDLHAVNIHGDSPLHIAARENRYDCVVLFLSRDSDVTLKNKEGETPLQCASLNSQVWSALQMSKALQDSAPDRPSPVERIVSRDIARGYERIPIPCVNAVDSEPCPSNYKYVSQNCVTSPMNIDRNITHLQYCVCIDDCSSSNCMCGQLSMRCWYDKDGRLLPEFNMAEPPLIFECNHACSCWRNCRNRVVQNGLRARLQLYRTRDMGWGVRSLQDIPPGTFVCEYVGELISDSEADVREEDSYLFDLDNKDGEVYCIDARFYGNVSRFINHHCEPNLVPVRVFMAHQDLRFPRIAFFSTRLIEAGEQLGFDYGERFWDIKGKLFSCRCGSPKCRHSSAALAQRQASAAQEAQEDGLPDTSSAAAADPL
Summary of the method: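 Enzyme activity was measured with a radioisotope-based MT HotSpot methyltransferase assay run by a contract laboratory. Test compounds were run at the indicated concentrations, in duplicate. Data are mean ± SD of the two duplicate experiments.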

PRMT7 = biological target: T3, PRMT7 (Homo sapiens, UniProt Q9NVM4); test: Radioactive methyltransferase assay, PRMT7; type: biochemical; conditions: 10 μM compound
T3 sequence (Q9NVM4 1-692): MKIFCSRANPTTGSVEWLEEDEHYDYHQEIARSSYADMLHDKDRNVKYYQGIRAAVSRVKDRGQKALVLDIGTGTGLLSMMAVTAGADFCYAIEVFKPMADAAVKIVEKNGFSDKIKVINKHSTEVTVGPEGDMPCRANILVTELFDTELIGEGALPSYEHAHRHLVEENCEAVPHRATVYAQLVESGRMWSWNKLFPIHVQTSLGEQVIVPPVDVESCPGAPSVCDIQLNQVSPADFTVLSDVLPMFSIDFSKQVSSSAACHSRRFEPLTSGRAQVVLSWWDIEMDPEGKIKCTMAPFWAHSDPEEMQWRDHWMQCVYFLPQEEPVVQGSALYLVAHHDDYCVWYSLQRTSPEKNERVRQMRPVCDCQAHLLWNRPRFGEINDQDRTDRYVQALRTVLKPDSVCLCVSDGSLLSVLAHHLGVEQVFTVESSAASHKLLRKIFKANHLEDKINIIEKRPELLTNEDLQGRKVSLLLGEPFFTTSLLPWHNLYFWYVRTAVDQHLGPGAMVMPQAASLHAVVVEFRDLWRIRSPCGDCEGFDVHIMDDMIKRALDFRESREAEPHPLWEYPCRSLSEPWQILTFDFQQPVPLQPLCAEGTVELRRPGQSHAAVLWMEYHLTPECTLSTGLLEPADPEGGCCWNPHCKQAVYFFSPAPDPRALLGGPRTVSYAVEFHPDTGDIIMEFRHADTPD
Summary of the method: as §1

SMILES: COc1cc2c(NC3CCN(CCCC(=O)NCCCCCCCCCCCC(=O)N[C@H](C(=O)N4C[C@H](O)C[C@H]4C(=O)NCc4ccc(-c5scnc5C)cc4)C(C)(C)C)CC3)nc(N3CCC(F)(F)CC3)nc2cc1OCCCN1CCCC1 [Compound 10, (2S,4R)-1-((S)-2-(12-(4-(4-((2-(4,4-difluoropiperidin-1-yl)-6-methoxy-7-(3-(pyrrolidin-1-yl)propoxy)quinazolin-4-yl)amino)piperidin-1-yl)butanamido)dodecanamido)-3,3-dimethylbutanoyl)-4-hydroxy-N-(4-(4-methylthiazol-5-yl)benzyl)pyrrolidine-2-carboxamide]
- inhibition of EZH2 (EZH2 [1]): moderately inhibited
- inhibition of panel methyltransferases [2]: ≤ 50%
- Cmax ([3]; IP, 50 mg/kg, plasma, HCl salt form): 27 ± 0.6 µM
- plasma exposure levels maintained up to 8 h ([3]; IP, 50 mg/kg, up to 8 h): > 5 µM
- clinical signs in the PK study ([3]; single IP 50 mg/kg): no clinical signs were observed
- tolerability in the PK study ([3]; single IP 50 mg/kg): well tolerated
- inhibition of 22Rv1 cell colony formation (22Rv1 cells): able to inhibit
- EZH2 degradation (EZH2 [4]): cannot induce the degradation
- mRNA levels of G9a (G9a mRNA): did not significantly alter
- inhibition of GLP enzymatic activity (GLP): similarly inhibited
- inhibition of PRMT7 (PRMT7): moderately inhibited
